Data taken from ChEMBL document CHEMBL1789904, “Imaging of Plasmodium liver stages to drive next-generation antimalarial drug discovery” (Science, 2011).
One block for each compound: values may come before it.

System: Plasmodium yoelii
Experiment: NOVARTIS: Antimalarial liver stage activity measured as reduction in Plasmodium yoelii schizont area in HepG2-A16-CD81 cells by immuno-fluorescence, and median schizont size at 10uM compound concentration
Assay type: functional, organism-based
Settings: for IC50: Plasmodium yoelii, HepG2-A16-CD81
In short: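 Host and parasite nuclei stained with Hoechst 33342, parasites with αPyHSP70 antibody; 25 images per well by high-content imaging; median parasite (schizont) area measured by automated image analysis, ~50 schizonts per experiment, two or more independent experiments.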

Structure (SMILES): CCOC(=O)C1=C(C)NC2=C(C(=O)C(C(=O)OCC)C(c3ccc(OC)cc3)C2)C1c1ccc(OC)c(OC)c1 (centres undefined)
Schizont size: 86.53 um
IC50: 240 nM

Structure (SMILES): CCCCN(CCCC)[P+](N(CCCC)CCCC)(N(CCCC)CCCC)N(CCCC)CCCC
Schizont size: 24.32 um
IC50: 11.5 nM

Structure (SMILES): O=C(Nc1ccc(-c2nc3cc(NC(=O)c4ccc(Br)o4)ccc3[nH]2)cc1)c1ccc(Br)o1
Schizont size: 101.14 um
IC50: 812 nM

Structure (SMILES): [Br-].c1ccc(-c2nn(-c3ccccc3)[n+](-c3ccccc3)n2)cc1
Schizont size: 26.51 um
IC50: 107 nM

Structure (SMILES): Cl.Fc1ccccc1Nc1nc(NCc2ccccc2)c2ccccc2n1
Schizont size: 37.58 um
IC50: 690 nM

Structure (SMILES): O=C(c1cc2nc(-c3ccccc3)cc(C(F)(F)F)n2n1)N1CCN(Cc2ccccc2)CC1
Schizont size: 148.94 um
IC50: > 10000 nM

Structure (SMILES): CN(C)c1oc(-c2ccc(Cl)cc2Cl)nc1[P+](c1ccccc1)(c1ccccc1)c1ccccc1.[I-]
Schizont size: 19.41 um
IC50: 129 nM

Structure (SMILES): Oc1cccc2ccc[n+](CC(O)Cn3c4ccccc4c4ccccc43)c12.[Cl-] (centres undefined)
Schizont size: 49.37 um
IC50: 311 nM

Structure (SMILES): O=c1c2ccccc2[nH]c2ccc(I)cc12
Schizont size: 24.95 um
IC50: 105 nM

Structure (SMILES): CCCCN(CCCC)S(=O)(=O)c1ccc(NC(=O)c2ccco2)cc1
Schizont size: 35.28 um
IC50: 377 nM

Structure (SMILES): Cc1cc(Nc2cccc(F)c2)nc(NCc2ccccc2)n1
Schizont size: 73.06 um
IC50: 1110 nM

Structure (SMILES): COc1ccc2[nH]c3ccccc3c(=O)c2c1
Schizont size: 30.27 um
IC50: 135 nM

Structure (SMILES): CC(Oc1ccc(Cl)cc1Cl)c1nc(-c2ccc(NC(=O)c3cccs3)cc2)no1 (centres undefined)
Schizont size: 21.92 um
IC50: 114 nM

Structure (SMILES): CCOc1ccc(CN(C(=O)COc2ccc(Cl)cc2)C(C)CCCN(CC)CC)cc1.O=C(O)C(F)(F)F (centres undefined)
Schizont size: 55.32 um
IC50: 20.4 nM

Structure (SMILES): CCOc1ccc2[nH]c(=O)c(CN(CCN(CC)CC)C(=S)NCCCN(CC)CC)cc2c1
Schizont size: 120.76 um
IC50: 2170 nM

Structure (SMILES): C=CC[n+]1c(C=C2C=CN(C)C=C2)sc2ccccc21.[I-]
Schizont size: 26.72 um
IC50: 13.2 nM

Structure (SMILES): CCN(CC)CCCC(C)Nc1c2ccc(Cl)cc2nc2ccc(OC)cc12 (centres undefined) [QUINACRINE]
Schizont size: 26.3 um
IC50: 166 nM

Structure (SMILES): Cc1cccc2c1[nH]c1nc(SCC(C)C)nnc12
Schizont size: 36.43 um
IC50: 152 nM

Structure (SMILES): CCOc1ccc(N2C(N)=NC(N)=NC2(C)C)cc1.Cl
Schizont size: 35.59 um
IC50: 46.8 nM

Structure (SMILES): Cc1ccc(Nc2cc(C)nc(NCc3ccccc3)n2)c(C)c1
Schizont size: 89.14 um
IC50: 1300 nM

Structure (SMILES): CCCN(CCC)[P+](CCC)(c1ccc([P+](CCC)(N(CCC)CCC)N(CCC)CCC)cc1)N(CCC)CCC
Schizont size: 28.29 um
IC50: 280 nM

Structure (SMILES): CCCCCC[P+](N(CCC)CCC)(N(CCC)CCC)N(CCC)CCC
Schizont size: 30.27 um
IC50: 49.1 nM

Structure (SMILES): CN(C)CCCN(Cc1cc2cc3c(cc2[nH]c1=O)OCO3)C(=S)Nc1cccc(Cl)c1
Schizont size: 60.22 um
IC50: 818 nM

Structure (SMILES): OC1=C2C(=Nc3ccccc3SC2c2ccccc2)c2ccccc21 (centres undefined)
Schizont size: 28.39 um
IC50: 93.7 nM

Structure (SMILES): CCCCN(CC)CCNC(=O)C1c2ccccc2C(=O)N(Cc2ccc(F)cc2)C1c1ccc(OC)cc1 (centres undefined)
Schizont size: 63.36 um
IC50: 89.1 nM

Structure (SMILES): CCOC(=O)c1ccc(OCC2c3cc(OC)c(OC)cc3CCN2C(=O)c2ccc([N+](=O)[O-])cc2)cc1 (centres undefined)
Schizont size: 226.39 um
IC50: > 10000 nM

Structure (SMILES): O=C(O)Cn1cnc2nc3n(c2c1=O)CCC3
Schizont size: 183.18 um
IC50: > 770 nM

Structure (SMILES): CCOC(=O)c1cnc2ccc(OC)cc2c1Cl
Schizont size: 31 um
IC50: 410 nM

Structure (SMILES): CCCCNC(=O)C1CCC(CN(Cc2c(Cl)cccc2Cl)S(=O)(=O)c2ccc(Br)cc2)CC1 (centres undefined)
Schizont size: 29.64 um
IC50: 124 nM

Structure (SMILES): COc1ccc2nc(-c3ccccc3)cc(NCCN(C)C)c2c1
Schizont size: 69.1 um
IC50: 570 nM

Structure (SMILES): Oc1c(C(Nc2ccccn2)c2cccc(Cl)c2Cl)ccc2cccnc12 (centres undefined)
Schizont size: 23.8 um
IC50: 402 nM

Structure (SMILES): O=C(Nc1ccc(C(F)(F)F)cc1)c1ccc(NCCCN2CCCCCC2)c([N+](=O)[O-])c1
Schizont size: 74.21 um
IC50: 450 nM

Structure (SMILES): COc1ccc2nc(C)cc(Nc3ccc(Oc4ccc5ccccc5c4Cl)c(Cl)c3)c2c1
Schizont size: 31 um
IC50: 114 nM

Structure (SMILES): C=CC[N+]1(CC#Cc2cccc3ccccc23)CCCCC1.[Br-]
Schizont size: 80.06 um
IC50: 908 nM

Structure (SMILES): Nc1cccc(C(=O)Nc2ccc(Oc3cccc(Oc4ccc(NC(=O)c5cccc(N)c5)cc4)c3)cc2)c1
Schizont size: 90.81 um
IC50: 1760 nM

Structure (SMILES): CC(C)NC(=O)c1cc(NC(=O)c2cccs2)ccc1N1CCc2ccccc2C1
Schizont size: 26.93 um
IC50: 74.8 nM

IC50: 857 nM
Structure (SMILES): COc1cccc(CNC(=O)C2CNCC2c2ccc(C(F)(F)F)cc2)c1 (centres undefined)

IC50: > 6910 nM
Structure (SMILES): CCCCCCN(C(=O)c1ccc(C(C)(C)C)cc1)C(CC)c1nc2ccccc2c(=O)n1-c1ccc(F)cc1 (centres undefined)

Structure (SMILES): O=C(Nc1ccc(-c2nc3cc(NC(=O)c4cccc([N+](=O)[O-])c4)ccc3[nH]2)cc1)c1cccc([N+](=O)[O-])c1
Schizont size: 101.45 um
IC50: > 940 nM

Structure (SMILES): CCSc1ccc2ccccc2[n+]1CC.[I-]
Schizont size: 209.06 um
IC50: > 10000 nM

Structure (SMILES): COc1ccc(C2N(Cc3ccccc3)c3ccccc3N2Cc2ccccc2)cc1
Schizont size: 30.79 um
IC50: 121 nM

IC50: 221 nM
Structure (SMILES): NCC(=O)N1CCn2c(nc(-c3ccccc3)c2Nc2ccc3c(c2)OCO3)C1

Structure (SMILES): COc1ccc(CN2CCOc3ccc(C(C)(O)CN(C)C)cc3C2)cc1C (centres undefined)
Schizont size: 87.05 um
IC50: 67.5 nM

Structure (SMILES): Cc1ncc(CCCCN(C)C)c2c1[nH]c1ccccc12
Schizont size: 132.56 um
IC50: 2770 nM

Structure (SMILES): Cc1cc(C(=O)Nc2cnn(Cc3ccc(Cl)cc3Cl)c2)no1
Schizont size: 57.82 um
IC50: 335 nM

Structure (SMILES): O=C(c1cnsn1)N1CCCC(COc2cccc(CN3CCC(Cc4ccccc4)CC3)c2)C1 (centres undefined)
Schizont size: 69.41 um
IC50: 609 nM

Structure (SMILES): Cl.OCCNc1nc(Nc2ccccc2)nc2ccccc12
Schizont size: 62.1 um
IC50: 47.9 nM

Structure (SMILES): O=C1c2ccccc2C2=Nc3ccccc3SC(c3ccccc3F)C12 (centres undefined)
Schizont size: 28.6 um
IC50: 239 nM

Structure (SMILES): CCCCCCCC[n+]1c(C)n(C)c2cc(Cl)c(Cl)cc21.[I-]
Schizont size: 40.39 um
IC50: 419 nM

Structure (SMILES): CC1CC(N(C(=O)c2ccc(Cl)cc2Cl)c2ccccc2)c2ccccc2N1C(=O)c1ccc(Cl)cc1 (centres undefined)
Schizont size: 110.64 um
IC50: 3640 nM

Structure (SMILES): CCOC(=O)C1=C(c2ccccc2)N=c2sc(=Cc3cc(C)n(-c4ccc(F)cc4)c3C)c(=O)n2C1c1cccc(OC)c1OC (centres undefined)
Schizont size: 106.25 um
IC50: 2450 nM

Structure (SMILES): COc1ccc(C2CC3=NC(C)=C(C(=O)OC(C)C)C(c4ccccc4OC)C3=C(O)C2)cc1OC (centres undefined)
Schizont size: 182.03 um
IC50: > 10000 nM

Structure (SMILES): COc1ccc2c(C)nc(Nc3nc(C)cc(-c4ccccc4)n3)nc2c1
Schizont size: 170.24 um
IC50: 6660 nM

Structure (SMILES): Fc1ccc2nc(Nc3nc(-c4ccccn4)cs3)sc2c1
Schizont size: 22.86 um
IC50: 43.8 nM

Structure (SMILES): CCOc1ccc(Nc2cc(=O)oc3ccccc23)cc1
Schizont size: 43.94 um
IC50: 502 nM

Structure (SMILES): Cc1ccc(N2C(N)=NC(N)=NC2(C)C)cc1.Cl
Schizont size: 35.07 um
IC50: 10 nM

Structure (SMILES): CCC(C)Nc1nc(NC(C)CC)nc(N2CCCCCC2)n1 (centres undefined)
Schizont size: 20.35 um
IC50: 300 nM

Structure (SMILES): CCCCCCCc1cc(O)c2c3c(c(=O)oc2c1)CCC(C)C3 (centres undefined)
Schizont size: 31.52 um
IC50: 247 nM

Structure (SMILES): C[C@@H]1CCC[C@@H](C[C@H]2Cc3cc(O)cc(O)c3C(=O)O2)O1
Schizont size: 41.96 um
IC50: 112 nM

Structure (SMILES): CC1(C)N=C(N)N=C(N)N1c1ccc(F)cc1.Cl
Schizont size: 38.93 um
IC50: 18.9 nM

Structure (SMILES): CCCc1nc2ccc(NC(=O)c3ccco3)cc2c(=O)n1Cc1ccc(-c2ccccc2)cc1
Schizont size: 25.78 um
IC50: 306 nM

Structure (SMILES): CCc1cc2c(cc1-c1csc(NC(=N)N)n1)C(C)(C)CCC2(C)C
Schizont size: 92.27 um
IC50: 2900 nM

Structure (SMILES): CC[n+]1c(/C=C/N(C)c2ccccc2)n(-c2ccccc2)c2ccc(-c3nc4ccccc4s3)cc21
Schizont size: 20.14 um
IC50: 14 nM

Structure (SMILES): COc1ccccc1-n1c(C=Cc2cc(Br)ccc2O)nc2ccccc2c1=O
IC50: 4590 nM

Structure (SMILES): O=C(NC(=C(Cl)Cl)[P+](c1ccccc1)(c1ccccc1)c1ccccc1)c1ccc(F)cc1
Schizont size: 26.93 um
IC50: 14.5 nM

Structure (SMILES): COc1ccc(Nc2nc(NCc3ccccc3)c3ccccc3n2)cc1
Schizont size: 29.96 um
IC50: 305 nM

Structure (SMILES): CCN1/C(=C/c2ccc3ccccc3[n+]2CC)Sc2sc3ccccc3c21
Schizont size: 32.77 um
IC50: 6.21 nM

Structure (SMILES): CCOC(=O)C1=C(C)NC2=C(C(=O)C(C(=O)OCC)C(c3ccccc3OC)C2)C1c1cc(OC)c(OC)c(OC)c1 (centres undefined)
Schizont size: 103.54 um
IC50: 509 nM

IC50: 6300 nM
Structure (SMILES): CCCN(C(=O)Nc1c(C(C)C)cccc1C(C)C)C(CC)c1nc2ccccc2c(=O)n1-c1cccc(C)c1 (centres undefined)

Structure (SMILES): c1ccc(CNc2nc(Nc3ccccc3)nc3ccccc23)cc1
Schizont size: 29.85 um
IC50: 153 nM

Structure (SMILES): Br.O=C(Cn1ccc(=NCc2ccccc2)cc1)c1ccc(I)cc1
Schizont size: 44.99 um
IC50: 825 nM

Structure (SMILES): CCc1c(C)c(C#N)c2nc3ccccc3n2c1NCc1ccccc1
Schizont size: 126.09 um
IC50: > 9600 nM

Structure (SMILES): CCN(CC)CCCN(Cc1cc2ccc(C)cc2[nH]c1=O)C(=S)Nc1cccc(Cl)c1
Schizont size: 58.76 um
IC50: 448 nM

Structure (SMILES): CCN(CC)c1ccc(NC(=O)c2cccs2)cc1
Schizont size: 54.07 um
IC50: 396 nM

Structure (SMILES): CCCCc1c(C)nc2ccc(Br)cc2c1O
Schizont size: 25.99 um
IC50: 64.7 nM

Structure (SMILES): O=c1c2ccccc2[nH]c2ccc(F)cc12
Schizont size: 29.64 um
IC50: 223 nM

Structure (SMILES): Cc1ccc(-n2c(-c3ccccc3)cc(C=NNC(=O)c3cccc(-n4c(C)ccc4C)c3)c2-c2ccccc2)cc1
Schizont size: 30.06 um
IC50: 47.9 nM
